Measurements from ChEMBL document CHEMBL1148198, “Inhibition of HIV-1 envelope-mediated fusion by synthetic batzelladine analogues” (J Nat Prod, 2004).
Active and inactive are the calls of the source. The rule behind the calls is not given here.

Tested on: not listed separately
Assay: (§1) Inhibition of HIV1 envelope glycoprotein gp160-mediated cell fusion by cell-cell fusion assay
Design: species or system Human immunodeficiency virus 1
Summary of the method: (§2)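 Cell-cell fusion driven by HIV-1 Env from LAV (X4) and SF162 (R5) strains. Inhibitor added to wells at increasing concentrations; run in duplicate on at least two separate days. Percent fusion fitted by nonlinear least squares to % fusion = 100/(1 + KA[I]), where KA is the equilibrium association constant for inhibitor binding to gp120.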

SMILES | IC50
CCCCCCCCC[C@@H]1C[C@@H]2CC[C@H]3C(C(=O)OC(C)(C)C)=C(C)NC(=[N+]23)N1 | 3.5 µM
CC(=O)CC(=O)O[C@@H](C)CCCCC[C@H]1C[C@H]2CC[C@H]3C[C@@H](C)NC(=[N+]23)N1 | 5.3 µM
C=CCOC(=O)C1=C(CCCCC[C@@H](C)O[Si](C)(C)C(C)(C)C)NC2=[N+]3[C@H](CC[C@@H]13)C[C@H](C)N2 | 4.5 µM
CC(=O)CC(=O)O[C@@H](C)CCCCC[C@@H]1C[C@@H]2CC[C@@H]3C[C@H](C)NC(=[N+]32)N1 | 17 µM

The next lines start with the values.

IC50 | SMILES
3 µM | CCCCCCCCC[C@@H]1C[C@@H]2CC[C@H]3[C@H](C(=O)O[C@H](C)CCCCC[C@@H]4C[C@@H]5CC[C@@H]6C[C@H](C)NC(=[N+]65)N4)[C@@H](C)NC(=[N+]23)N1
6.2 µM | CCCCCCCCC[C@H](O)C[C@@H]1CC[C@H]2C(C(=O)O[C@H](C)CCCCC[C@H]3C[C@H]4CC[C@H]5C[C@@H](C)NC(=[N+]45)N3)=C(C)NC(N)=[N+]12
7.7 µM | CCCCCCCCC[C@H](O)C[C@@H]1CC[C@H]2C(C(=O)O[C@@H](C)CCCCC[C@@H]3C[C@@H]4CC[C@@H]5C[C@H](C)NC(=[N+]54)N3)=C(C)NC(N)=[N+]12
0.8 µM | CCCCCCCCC[C@@H]1C[C@@H]2CCC3=C(C(=O)O[C@H](C)CCCCC[C@@H]4C[C@@H]5CC[C@@H]6C[C@H](C)NC(=[N+]65)N4)[C@@H](C)NC(=[N+]32)N1
2.5 µM | CCCCCCCCC[C@@H]1C[C@@H]2CC[C@H]3[C@H](C(=O)O[C@H](C)CCCCC[C@@H]4C[C@@H]5CC[C@@H]6C[C@H](C)NC(=[N+]65)N4)[C@H](C)NC(=[N+]23)N1
1.8 µM | CCCCCCCCC[C@@H]1C[C@@H]2CC[C@H]3C(C(=O)O[C@@H](C)CCCCC[C@@H]4C[C@@H]5CC[C@@H]6C[C@H](C)NC(=[N+]65)N4)=C(C)NC(=[N+]23)N1

Tested on: Human immunodeficiency virus 1
Assay: as §1
Summary of the method: as §2

Activity | SMILES
inactive | CCCCCCCCC[C@H]1C[C@H]2CC[C@H]3C(C(=O)OCc4ccc(COC(=O)C5=C(C)NC6=[N+]7[C@H](CC[C@@H]57)C[C@H](CCCCCCCCC)N6)cc4)=C(C)NC(=[N+]23)N1
inactive | CCCCCCCCC[C@H]1C[C@H]2CC[C@H]3C(C(=O)OCCCCCCCCOC(=O)C4=C(C)NC5=[N+]6[C@H](CC[C@@H]46)C[C@H](CCCCCCCCC)N5)=C(C)NC(=[N+]23)N1

Tested on: Human immunodeficiency virus 1
Assay: Inhibition of HIV1 envelope glycoprotein gp160-mediated cell fusion at 100 µM by cell-cell fusion assay

Activity | SMILES
inactive | CCCCCCCCC[C@H]1C[C@H]2CC[C@H]3C(C(=O)OCc4ccc(COC(=O)C5=C(C)NC6=[N+]7[C@H](CC[C@@H]57)C[C@H](CCCCCCCCC)N6)cc4)=C(C)NC(=[N+]23)N1
inactive | CCCCCCCCCC1=C(C(=O)OCc2ccc(COC(=O)C3=C(CCCCCCCCC)NC4=[N+]5[C@H](CC[C@@H]35)C[C@H](CCCCCCC)N4)cc2)[C@@H]2CC[C@@H]3C[C@H](CCCCCCC)NC(=[N+]32)N1
